From PubChem
Hits are enriched below; roughly 2.6% of the tested compounds scored in any of these assays.
Rev-erbA mod = modulators of Rev-erb alpha DNA binding, primary screen, biochemical, FITC-DNA, fluorescence polarization, uHTS. Nuclear receptor subfamily 1 group D member 1 (Homo sapiens), P20393. Rev-erbα–FITC-DNA binding, 90 min. activity, % at 10 µM. actives 0.79% (n = 370,000). AID 1259318, 2017;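 active = activity above about 14%, limit read from the data; passing the limit was not always enough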
NR2E3 ag-1 = inhibitors of NR2E3-RetCOR corepressor binding, primary screen, NR2E3 agonist project, biochemical, TR-FRET, GST-NR2E3, biotin-RetCOR; Photoreceptor-specific nuclear receptor (Homo sapiens), Q9Y5X4; 1536-well; inhibition of corepressor binding, % at 4.78 µM; actives 0.12% (n = 320,000);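 active = percent inhibition above the cutoff of mean plus 3 SD of all tested compounds, set per screening campaign, cut at about 20% in these data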
Target sequence (Q9Y5X4 whole entry, looked up): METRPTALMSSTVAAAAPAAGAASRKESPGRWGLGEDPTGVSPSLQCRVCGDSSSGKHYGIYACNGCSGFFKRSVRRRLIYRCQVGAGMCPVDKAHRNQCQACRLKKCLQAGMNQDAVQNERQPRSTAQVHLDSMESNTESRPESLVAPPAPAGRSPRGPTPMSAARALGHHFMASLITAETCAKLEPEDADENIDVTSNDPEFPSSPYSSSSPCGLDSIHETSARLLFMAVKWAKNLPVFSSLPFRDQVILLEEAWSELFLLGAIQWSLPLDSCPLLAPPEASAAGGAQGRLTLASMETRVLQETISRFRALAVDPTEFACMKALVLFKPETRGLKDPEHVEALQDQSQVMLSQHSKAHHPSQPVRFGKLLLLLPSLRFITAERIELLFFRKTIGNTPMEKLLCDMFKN
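Test system – NR2E3–RetCOR corepressor complex · Quantity – NR2E3 fusion 1.35 nM · Buffer or medium – Tris pH 7.5 · Incubation – Compound–protein incubation for 5 h at 4 °C · Technique – TR-FRET, Eu(K)-anti-GST donor, streptavidin-D2 acceptor, ex 340, em 617/671 nm · Evaluation – percent inhibition of 671/617 nm emission ratio versus biotin and DMSO controls · Plate – 1536-well format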
rCAG binder = binders of r(CAG) RNA repeats, primary screen, biochemical, fluorescence | r(CAG) RNA repeat, TO-PRO-1 dye displacement fluorescence | inhibition, % at 3 µM | actives 1.3% (n = 370,000) | AID 651821, 2012;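 active = inhibition above the plate cutoff, the mean of all test compounds on that plate plus 3 SD, cut at about 35% in these data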;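 note: higher means more dye released from RNA so lower well fluorescence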
PG9 Ab binder = binders of HIV-1 gp120 antibody PG9, primary screen, biochemical, TR-FRET; HIV-1 gp120 / PG9 antibody interaction; TR-FRET gp120-PG9 antibody binding; inhibition, % at 6.7 µM; actives 0.43% (n = 360,000); in the data active = inhibition above about 8.5%
NR2E3 ag-2 = NR2E3 agonists in two-hybrid cells, primary screen, cell-based, luminescence, CHO-S, Gal4-NCOR/VP16-NR2E3; actives 0.35% (n = 360,000); Photoreceptor-specific nuclear receptor (Homo sapiens), Q9Y5X4; luciferase; inhibition of corepressor binding, % at 3.98 µM;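 active = inhibition above the mean of all tested compounds plus 3 SD, cut at about 70% in these data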;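 note: higher means lower luciferase signal from less NR2E3 corepressor binding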
rCAG binder conf = small molecules binding CAG repeat RNA – biochemical, fluorescence, confirmation. shares compounds with rCAG binder. r(CAG) RNA repeat, TO-PRO-1 dye displacement fluorescence. inhibition, % at 3 µM. actives 70% (n = 4,300). AID 652065, 2013;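 active = inhibition above a per-plate cutoff, the mean inhibition of sample wells plus 3 SD, cut at about 35% in these data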;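 note: loss of TO-PRO-1 fluorescence as compound displaces dye from 1x1 AA loop RNA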
DNA CAG counter = displacement of TO-PRO-1 from CAG DNA duplex, counter-screen for rCAG RNA repeat binder project, biochemical, fluorescence, TO-PRO-1 dye, d(CAG) DNA oligo | shares compounds with rCAG binder | actives 94% (n = 4,300) | AID 652068, 2013 | d(CAG) DNA oligo TO-PRO-1 dye displacement | inhibition, % at 3 µM;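 active = inhibition above its plate's cutoff, the mean test-well inhibition plus 3 SD, cut at about 4.8% in these data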;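 note: hits displace the dye from DNA and so lower well fluorescence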
A number is an active result; i = inactive; nt = no result shown.

SMILES	Rev-erbA mod	NR2E3 ag-1	rCAG binder	PG9 Ab binder	NR2E3 ag-2	rCAG binder conf	DNA CAG counter
CCOC(=O)N1CCN(C(=O)C[C@H]2C[C@@]3(C(=O)OC)C(=C[C@H](C(C)(C)C)O[C@@H]3C)N(CCC3=CCCCC3)C2=O)CC1	i	nt	i	i	nt	nt	nt
Cc1cc(Cl)ccc1Oc1ccccc1C(=O)CC#N	i	i	38.3	i	i	i	7.6
O=C(c1ccc(F)cc1)C1CCN(c2ncnc3sccc23)CC1	i	nt	nt	nt	nt	nt	nt
Cc1cccc(S(=O)(=O)NC(=O)C2(C)CCN2C(=O)c2ccccc2CCc2ccccc2)c1 (stereo not given)	i	nt	39	i	i	45	11
Cc1nn(-c2ccccc2)c(C)c1/C=N/NC(=O)c1ccccc1NS(=O)(=O)c1cccs1	i	i	62	i	i	60	21
CC(NC(=O)c1cc(COc2ccccc2)on1)c1nccs1 (stereo not given)	i	i	i	i	i	nt	nt
Nc1ccc(S(=O)(=O)N2CCc3ccccc32)cc1	i	i	i	i	i	nt	nt
CC1CC2CCCC(O)=C2C(=O)O1 (stereo not given)	i	nt	i	i	i	nt	nt
COc1cc(C2C3=C(Nc4nc(N)[nH]c(=O)c42)c2ccccc2C3=O)ccc1O (stereo not given)	i	i	60.5	i	i	i	20.1
CCOC(=O)c1c(-c2ccc3ccccc3c2)csc1NC(=O)CCCC(=O)O	i	nt	45	i	i	50	14
O=C(Nc1cc(S(=O)(=O)N2CCCCC2)ccc1O)c1ccccc1NS(=O)(=O)c1ccc(F)c(F)c1	i	i	85.3	i	i	87.9	63.7
CC(C)(C)c1ccc(S(=O)(=O)NC(=O)C2(C)CCN2C(=O)CC2CCCCC2)cc1 (stereo not given)	i	nt	44.1	i	i	i	5.3
Cc1nnc(NC(=O)CSc2nc3c(c(=O)n2C)SC(C)C3)s1 (stereo not given)	i	i	i	i	i	nt	nt
CC1(C(=O)NS(=O)(=O)c2cccc(OC(F)F)c2)CCN1C(=O)c1ccccc1CCc1ccccc1 (stereo not given)	i	nt	61	i	i	54	17
COCCn1c(SCC(=O)NCCCN2CCCC2=O)nc2sc3c(c2c1=O)CCCC3	i	nt	i	i	i	nt	nt
NC(c1csc(NC(=O)Nc2ccc(OC(F)(F)F)cc2)n1)C1CCCCC1 (stereo not given)	i	nt	40	i	i	i	i
COc1cc(/C=C/C(=O)O)cc(S(=O)(=O)Nc2ccc3nc(SC)sc3c2)c1OC	i	i	50	i	i	i	9.6
CCCc1cc(=O)[nH]c(Nc2ccc(OC)c(Cl)c2)n1	i	i	36	i	i	i	11
COc1ccc(-n2nc(C(=O)NCC(=O)NC(C)C)c3ccccc3c2=O)cc1Cl	i	i	i	i	i	nt	nt
O=[N+]([O-])c1c(NCCCO)cc(SCc2ccco2)c2nonc12	i	i	47	i	i	i	i
O=[N+]([O-])c1cccc(-c2cc(-c3cc(Br)ccc3O)[nH]n2)c1	i	i	37	i	i	i	16
C[C@@H]1CN([C@@H](C)CO)C(=O)CCCn2nncc2CO[C@H]1CN(C)Cc1cccnc1	i	nt	i	i	i	nt	nt
Cc1nnc2c(NCC(C)c3ccccc3)nc3ccccc3n12 (stereo not given)	i	nt	i	i	i	nt	nt
CC(C)(C)c1ccc(C(O)c2ncc(-c3cccc(F)c3)[nH]2)cc1 (stereo not given)	i	nt	i	i	i	nt	nt
Cc1nn(-c2ccccc2)c2c1C(c1ccc(O)c(O)c1)N1C(=N2)C(Nc2ccccc2)=Nc2ccccc21 (stereo not given)	i	i	i	i	i	nt	nt
SMILES	Rev-erbA mod	NR2E3 ag-1	rCAG binder	PG9 Ab binder	NR2E3 ag-2	rCAG binder conf	DNA CAG counter
COc1ccc(-c2csc(NC(=O)CSc3nc4ccccc4c(=O)[nH]3)n2)cc1	i	i	38.0	i	i	57.2	22.0
CCSc1nnc(NC(=O)Nc2cccc(C)c2)s1	i	i	56	i	i	i	17
CCOC(=O)N1CCC(=NNC(=O)c2cc3ccccc3cc2O)CC1	i	i	37	i	i	i	11
O=C(CCCN1C(=O)/C(=C\c2ccco2)SC1=S)Nc1ccc(O)cc1C(=O)O	i	i	90	i	i	78	43
COC(=O)C1CCN(CC(=O)Nc2ccc(C(=O)Nc3ccccc3OC)cc2)CC1	i	i	i	i	i	nt	nt
CC1(C)O[C@@H]2CC3C4C[C@H](F)C5=CC(=O)C=C[C@]5(C)[C@@]4(F)[C@@H](O)C[C@]3(C)[C@]2(C(=O)CO)O1 (stereo not given in full)	i	nt	nt	nt	nt	nt	nt
COc1ncnc2c1ncn2CCCN1CCN(Cc2ccc(C)cc2)CC1	i	nt	i	i	i	nt	nt
O=C(Nc1cccc(C(F)(F)F)c1)Nc1ccc(N2CCCC2)c(S(=O)(=O)Nc2ccccc2Cl)c1	i	i	46	i	i	i	18
CCOC(=O)C1CCN(C(=O)c2cc(S(=O)(=O)N3CCOCC3)ccc2C)CC1	i	i	i	i	i	nt	nt
O=[N+]([O-])c1ccc(Nc2ccccc2)c2nonc12	i	i	i	i	i	nt	nt
O=S(=O)(Nc1nc2ccccc2nc1NCC1CCCO1)c1cccc(Cl)c1 (stereo not given)	i	i	54	i	i	40	10
Cc1cc(=O)[nH]c(SCC(=O)Nc2nc(-c3ccccc3)cs2)n1	i	i	36.1	i	i	i	9.5
O=C(Nc1ccc2c(c1)OCO2)c1ccccn1	i	i	i	i	i	nt	nt
Cc1ccccc1-n1ncc2c1CC(C)(C)CC2NC(=O)C1=CC(=O)CC(C)(C)O1 (stereo not given)	i	i	i	i	i	nt	nt
CC(C)Cc1csc(NC(=O)c2ccc(F)cc2)c1C(=O)O	i	i	35	i	i	i	i
N#Cc1c(SCC(=O)Nc2nccs2)sc2c(O)cc(=O)[nH]c12	i	i	71	i	i	52	24
CCOC(=O)CC[C@@]1(C(=O)OCC)C[C@@H](CC(=O)NCc2ccc(C)o2)C(=O)N2CCCC=C21	i	nt	48.9	nt	nt	i	i
COc1cccc(-c2nnc3sc(-c4ccco4)nn23)c1	i	i	i	i	i	nt	nt
CC(C)c1ccc(CC(=O)N2CCC2(C)C(=O)NS(=O)(=O)c2cccc(OC(F)F)c2)cc1 (stereo not given)	i	nt	35	i	i	i	i
